Data on 97 compounds can be found in ChEMBL document CHEMBL4513216, “Probing the Open Global Health Chemical Diversity Library for Multistage-Active Starting Points for Next-Generation Antimalarials” (ACS Infect Dis, 2020).

A short description of the series: Toxicity liver stage against HepG2, at 10uM. Conditions: human, HepG2-A16-CD81EGFP cells; read-out: INHIBITION
It counts as cell-based. Also noted: test concentration 10 uM, cell line HepG2-A16-CD81EGFP. The method in brief: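 Uninfected HepG2-A16-CD81EGFP cells, 3 × 10^3 per well, 1536-well, plated on prespotted compound at 10 μM final, parasite-free screening media added to match infected plates; puromycin 10 μM positive, DMSO 0.5% negative; run in parallel with 48 h PbLuc assay at 37 °C, 5% CO2; viability by CellTiter-Glo luminescence, normalized to controls.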
In the case of `CC(C)(C)CN1CC(O)CN(C(=O)c2cccc(C(F)(F)F)c2)CC1=O` (configuration not stated), the cytotoxicity at 10 µM was 5.99%.
The same measure for `CC[C@H](C)[C@H](NC(=O)c1ccc(-n2cnnn2)cc1)C(=O)OC`: 9.09%; for `COc1ccc(-c2csc3c2c(N)nc(=O)n3CCCN(C)C)cc1`: -54%; for `Cc1cnc2n(c1=O)C(CC(=O)NCc1ccc(Cl)cc1)CS2` (configuration not stated): -5.55%.
As to `COC(=O)c1ccc(S(=O)(=O)NC2CNC(=O)C2)cc1` (configuration not stated), the cytotoxicity at 10 µM was -7.27%.
In the case of `O=C(c1cnccn1)N1CCn2cnc(COCC3CC3)c2C1` it was 7.14%.
For `CC(C)CCNc1c(C#N)c2c(c3nncn13)CN(C)CC2`, the cytotoxicity at 10 µM amounted to 9.26%.
The same measure for `Cc1oc(-c2nc(C#N)c(NC(C)C)o2)cc1S(=O)(=O)N1CCCCC1`: 4.28%.
The same measure for `C=C/C=c1\c(=C/C)oc2c(NCc3ccccc3)ncnc12`: 21.3%; for `Cc1cccc2c1cnn2CCCNC(=O)CCCC(=O)O`: -11.1%; for `Cc1cc(C)n(-c2nc(C(=O)NCCN3CCC(C)CC3)cs2)n1`: 10.2%.
Turning to `Cc1nc(O)c2c(n1)CCN(Cc1cc(C)sc1C)CC2`, the cytotoxicity at 10 µM is -9%.
In the case of `Cc1cc(C(F)(F)F)c2c(C3CCN(S(=O)(=O)N(C)C)CC3)noc2n1` it was 3.63%.
With `CC(C)(C)n1ncc(NCc2ccccc2)c(Cl)c1=O`, the cytotoxicity at 10 µM was found to be 55.8%.
In the case of `CCCc1nn(Cc2csc(CC)n2)c(=O)o1` it was -43.1%; in that of `Cn1cnc2c1CCN(c1ccnc(-c3ccccc3)n1)C2`, 7.51%.
Consider `COCc1nc(-c2ccc(S(=O)(=O)N3CCCC3)cc2)cs1`, for which the cytotoxicity at 10 µM is -49.8%.
The same measure for `COCCN1CCC(CNc2nc3ccccc3o2)CC1`: -53.6%.
In the case of `CN1CCC(N(Cc2ccco2)S(=O)(=O)c2ccc(Br)cc2Cl)CC1` it was -12.8%; in that of `COC(=O)NCC(=O)N1CCCC1c1nc(-c2ccccc2F)c[nH]1` (configuration not stated), 8.01%; in that of `CC(=O)N1CCc2ccccc2C1CC(=O)NCc1nnc(C)o1` (configuration not stated), 5.8%.
In the case of `Cc1ccc(C(C)NC(=O)N2CCCN(CC(F)F)CC2)s1` (configuration not stated) it was 3.44%; in that of `CC(=O)c1cccc(NC(=O)N(CC(F)F)C2CC2)c1`, 2.08%; in that of `CC1CN(c2ncnc3sccc23)CCN1c1nccs1` (configuration not stated), 32.1%.
`CSCC(=O)N1CCN(CC(O)C(C)(C)C)CC1` (configuration not stated): the cytotoxicity at 10 µM was -5.66%.
In the case of `COc1cc2c(cc1CNCc1cccnc1OC)OC(C)C2` (configuration not stated) it was 3.67%; in that of `Cc1occc1C(=O)NCC(=O)N(C)CCCOc1ccccc1`, -50.2%; in that of `Cc1ccc(C(C)(C)CNC(=O)NC(C)Cn2cncn2)cc1` (configuration not stated), 3.09%.
The same measure for `CC(CNC(=O)CCCc1ccccn1)c1ccsc1` (configuration not stated): 7.42%; for `CCS(=O)(=O)N1Cc2ccccc2CC1C(=O)OCc1cc(C)no1` (configuration not stated): -13%.
In the case of `CCS(=O)(=O)Cc1nnnn1-c1ccccc1` it was 2.7%.
Turning to `C=C(C)CN1CCCC1c1nc(Cc2ccc(F)cc2)no1` (configuration not stated), the cytotoxicity at 10 µM is -4.9%.
On to `CCN(CCCNC(=O)c1ccc(C)[nH]c1=O)S(C)(=O)=O`, for which the cytotoxicity at 10 µM is -8.01%.
In the case of `Cc1ccc(C(CNCc2ncc[nH]2)N2CCOCC2)s1` (configuration not stated) it was 12%.
The same measure for `Cc1nc2c(c(C)c1CC(=O)Nc1ccccc1F)c(=O)[nH]n2C`: 0.177%; for `CC(C)c1ocnc1C(=O)NC1(c2cccc(F)c2)CCOCC1`: 6.81%; for `COc1ncc(Cl)c(NCc2ccc([S+](C)[O-])cc2)n1` (configuration not stated): -4.18%.
The same measure for `CCCNC(=O)CN1CCOC(CC)C1` (configuration not stated): 2.98%.
Turning to `COc1cccc(CN(C)C(=O)c2ccc(NC(C)=O)s2)c1OC`, the cytotoxicity at 10 µM is 0.23%.
For the compound `CNC(=O)c1ccc(OC)c(NCc2ncc(-c3cccs3)o2)c1`, the cytotoxicity at 10 µM amounted to 14%.
With `Fc1ccc(OCCNC2CCN(Cc3ccncc3)CC2)c(F)c1`, the cytotoxicity at 10 µM was -11.1%.
For the compound `CC(CCN(C)C)NC(=O)N1CCSC(C)(C)C1` (configuration not stated), the cytotoxicity at 10 µM came to 5.4%.
In the case of `CSCCC(NC(=O)c1ccc2ccccc2n1)C(=O)N(C)C` (configuration not stated) it was -12%; in that of `CC(C)(C)c1cnc(CN2CCC(NC(=O)NC3CCCCC3)CC2)o1`, -3.73%.
In the case of `Cc1nc(-c2ccccc2)sc1CSCCC(N)=O` it was -7.97%; in that of `O=C(COCc1ccccc1Cl)N1CCN(c2ccc(Br)cn2)CC1`, 46.6%; in that of `O=C(NC1CC1)N1C[C@H]2CN(Cc3cccc(F)c3)C(=O)[C@H]2C1`, -70.5%.
Take `CS(=O)(=O)N[C@H]1CN(C(=O)c2cscn2)[C@@H]2CCCO[C@H]12`: the cytotoxicity at 10 µM was -84.6%.
The same measure for `O=C1CC2(CCN(Cc3ccoc3)C2)CN1c1ccc2c(c1)OCO2` (configuration not stated): -6.72%; for `CCCOC(=O)N1CCn2nc(-c3nc4ccccc4n3C)cc2C1`: 10.6%; for `CC1CN(CC(=O)NCCc2ccncc2)Cc2ccccc2O1` (configuration not stated): -0.369%.
In the case of `CCC(=O)N1CCN(C(=O)Nc2ccc(Cl)cc2)[C@H]2CS(=O)(=O)C[C@H]21` it was -43.9%; in that of `COc1cccc(-c2nc3c([nH]2)CCNC3)c1F`, -44.7%; in that of `O=C1N(Cc2ccc(F)c(F)c2)CCCC1(O)CNCc1cccnc1` (configuration not stated), 0.598%.
With `CCCc1cc(CNC2CCN(c3cc(C(C)C)nc(C)n3)CC2)on1`, the cytotoxicity at 10 µM was -13.6%.
The same measure for `COc1cccc(CN2CCCCC2CN2CCOCC2)c1F` (configuration not stated): 2.64%; for `Cc1ccccc1OC1CCN(C(=O)c2c[nH]c(=O)[nH]c2=O)CC1`: 5.25%; for `CNc1ncc(CN(C)Cc2cc(O)c3cccc(Cl)c3n2)cn1`: 7.05%.
Turning to `COc1ccc2c(C)c(C(=O)NC3CCCOC3)oc2c1` (configuration not stated), the cytotoxicity at 10 µM is -7.28%.
For `COc1ccc(C(=O)NC2CC2)c(OC2CCN(CCCSC)CC2)c1`, the cytotoxicity at 10 µM is -1.76%.
In the case of `Cc1cccc2c(CCNC(=O)[C@H](N)c3ccccc3)c[nH]c12` it was -3.55%; in that of `CC(C)C1CN(C(=O)c2cn3cc(Cl)cnc3n2)CCCN1CC1CC1` (configuration not stated), 3.46%; in that of `CCC[C@H]1CN(CCS(C)(=O)=O)C[C@@H]1NC(=O)c1ccn(C)n1`, 5.83%.
The same measure for `N#CC1(c2ccccc2)CCN(C(=O)C2CCCN(CC(N)=O)C2)CC1` (configuration not stated): -7.47%.
In the case of `COc1cccc2c(=O)n(C3CCCNC3)cnc12` (configuration not stated) it was -42.4%; in that of `NC(=O)CN1CCC(C(=O)NCCn2cc(Cl)cn2)CC1`, -45.6%; in that of `Fc1cccnc1Oc1cc(F)c(CN2CCCC2)c(Cl)c1`, 3.3%.
With `O=C(Nc1ccc2c(c1)OCO2)N1CCN(CCc2ccccc2)CC1`, the cytotoxicity at 10 µM was -9.28%.
In the case of `CN(C)[C@H]1CCCCN(C(=O)c2cccc(-c3cccc(F)c3)c2)C1` it was -6.3%; in that of `Cc1ccc(CN2CCN(C(=O)c3ccc(CO)cc3)C(C)C2=O)cc1` (configuration not stated), 6.42%; in that of `Cc1nc(C2CCN(C[C@H](C)CO)CC2)cc(N2CCOCC2)n1`, -9.3%.
Consider `Cc1ncc(CNC2CC(=O)N(CCc3cccc(Cl)c3)C2)n1C` (configuration not stated), for which the cytotoxicity at 10 µM was -133%.
As to `O=c1[nH]c(NC2CCCC2)nc2nccc(-c3ccsc3)c12`, the cytotoxicity at 10 µM is -12.1%.
The same measure for `O=C(NCCN1CCOCC1)c1ccc(-c2ccc(F)cc2)nc1O`: 2.25%.
The same measure for `Cc1cc(C(F)(F)F)nn1CCCNC(=O)C1CCCO1` (configuration not stated): -6.5%; for `Cc1cc2n(n1)CC(CNCc1ccc(OCC3CC3)nc1)CN2` (configuration not stated): -8.42%.
In the case of `CCc1ccccc1OCC(=O)N1CCOCC1c1ncon1` (configuration not stated) it was -8.93%.
On to `CCOc1cc(C)nc(N2CCN(C(=O)C(C)NC(C)=O)CC2)n1` (configuration not stated), for which the cytotoxicity at 10 µM is -4.41%.
In the case of `CN(C(=O)Cc1ccccc1Cl)C1CCN(c2ccccn2)CC1` it was -7.48%; in that of `Cc1nc(NC(=O)CN2CCOC(Cn3cccn3)C2)sc1C` (configuration not stated), -8.27%.
In the case of `CC(C)(C)c1nc(CN2CCCC2Cn2cccn2)no1` (configuration not stated) it was 0.222%; in that of `CCn1cnnc1CNC(=O)N1CCN(c2nc(C)c(C)s2)CC1`, -9.62%; in that of `CC(C)c1nc(C2CCCN2C(=O)c2nccnc2N)no1` (configuration not stated), -1.96%.
In the case of `CCc1noc(C(C)N2CCN(Cc3noc(C)n3)CC2)n1` (configuration not stated), the cytotoxicity at 10 µM was -4.48%.
In the case of `CC(O)CN1CCN(C(=O)c2ccc3c(c2)COC3)CC1` (configuration not stated) it was -6.44%.
In the case of `Cc1cnn(CC2CCCN2CCc2nc3ccccc3c(=O)[nH]2)c1` (configuration not stated) it was -5.79%.
The same measure for `O=C(NCC(F)F)c1cnc(C2CCCN2)cn1` (configuration not stated): 0.13%; for `CCCC(=O)N(CCCN1CCOCC1)c1nc2c(C)c(C)ccc2s1`: -12.6%; for `Cc1cnc(N2CCC3(CCCN3C(=O)c3ccco3)CC2)nc1`: 6.71%.
As for `Cc1ccc2c(c1)CN(C(=O)C1CCCCC1)C(CN(C)C)CO2` (configuration not stated), the cytotoxicity at 10 µM was found to be 1.85%.
In the case of `CCc1c(C)[nH]c(C(C)(C)N)nc1=O` it was -11%; in that of `CCN1CCC2(CC1)CN(C(=O)c1cccnc1)c1ccc(Cl)cc12`, -111%; in that of `Cn1nc(COc2cccnc2)c2c1CCN(CC1CC1)C2`, -97.8%.
Take `O=C(NCc1cncc2c1CCN(C1CCOCC1)C2)c1ccco1`: the cytotoxicity at 10 µM is -0.758%.
The same measure for `CC(C)C(=O)NC1CC2(CCN(CC(=O)N(C)C)CC2)c2ccccc21` (configuration not stated): -103%; for `Cc1noc(C)c1CN1CCC2(CCN(Cc3cccc(F)c3)CC2)C1`: -122%.
In the case of `COc1ncccc1CNC1CCc2c(ccc(=O)n2C)C1` (configuration not stated) it was -103%.
